Activity calls are given as the source filed them. The rule behind the calls is not given here.
Experiments:
[1] = target: T1, 5-hydroxytryptamine receptor 1A (Homo sapiens, UniProt P08908); assay: Antagonist activity at 5-HT1A receptor (unknown origin) by Tango assay; format: functional
T1 sequence (P08908 whole entry): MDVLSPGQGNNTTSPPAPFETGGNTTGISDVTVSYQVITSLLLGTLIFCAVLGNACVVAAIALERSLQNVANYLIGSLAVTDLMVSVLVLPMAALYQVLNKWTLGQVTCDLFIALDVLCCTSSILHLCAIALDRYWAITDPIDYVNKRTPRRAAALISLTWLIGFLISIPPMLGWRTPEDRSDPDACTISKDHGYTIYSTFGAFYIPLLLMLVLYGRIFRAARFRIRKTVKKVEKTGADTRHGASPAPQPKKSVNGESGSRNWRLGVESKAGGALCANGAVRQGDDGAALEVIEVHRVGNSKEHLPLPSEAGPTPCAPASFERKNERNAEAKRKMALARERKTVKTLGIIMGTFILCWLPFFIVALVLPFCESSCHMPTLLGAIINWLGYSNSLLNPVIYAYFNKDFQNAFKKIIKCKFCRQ

[2] = target: T2, 5-hydroxytryptamine receptor 1B (Homo sapiens, UniProt P28222); assay: Agonist activity at 5-HT1B receptor (unknown origin) at 2 uM by Tango assay; format: functional
[3] = target: T2, 5-hydroxytryptamine receptor 1B; assay: Partial agonist activity at 5-HT1B receptor (unknown origin) by Tango assay; format: functional
[4] = target: T3, 5-hydroxytryptamine receptor 2C (Homo sapiens, UniProt P28335); assay: Displacement of [3H]-Mesulergine from human 5-HT2C receptor expressed in HEKT cells after 90 mins by microbeta scintillation counting analysis; format: cell-based
T3 sequence (P28335 whole entry): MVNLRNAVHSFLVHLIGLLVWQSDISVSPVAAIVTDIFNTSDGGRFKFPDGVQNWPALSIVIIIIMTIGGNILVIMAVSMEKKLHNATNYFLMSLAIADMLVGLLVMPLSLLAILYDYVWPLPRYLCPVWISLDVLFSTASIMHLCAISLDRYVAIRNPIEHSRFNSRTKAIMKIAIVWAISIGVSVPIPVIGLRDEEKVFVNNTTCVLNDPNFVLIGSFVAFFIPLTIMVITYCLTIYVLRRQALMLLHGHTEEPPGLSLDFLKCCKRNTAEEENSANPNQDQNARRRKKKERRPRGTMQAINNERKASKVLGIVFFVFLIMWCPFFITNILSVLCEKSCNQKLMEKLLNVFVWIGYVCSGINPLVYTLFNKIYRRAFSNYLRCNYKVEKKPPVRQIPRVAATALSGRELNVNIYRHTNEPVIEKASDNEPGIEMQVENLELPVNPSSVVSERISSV

[5] = target: 5-hydroxytryptamine receptor 4 (Homo sapiens, UniProt Q13639); assay: Antagonist activity at 5-HT4 receptor (unknown origin) by Tango assay; format: functional
[6] = target: T4, 5-hydroxytryptamine receptor 3A (Homo sapiens, UniProt P46098); assay: Displacement of [3H]-GR65630 from human 5-HT3 receptor expressed in HEKT cells after 90 mins by microbeta scintillation counting analysis; format: cell-based
T4 sequence (P46098 whole entry): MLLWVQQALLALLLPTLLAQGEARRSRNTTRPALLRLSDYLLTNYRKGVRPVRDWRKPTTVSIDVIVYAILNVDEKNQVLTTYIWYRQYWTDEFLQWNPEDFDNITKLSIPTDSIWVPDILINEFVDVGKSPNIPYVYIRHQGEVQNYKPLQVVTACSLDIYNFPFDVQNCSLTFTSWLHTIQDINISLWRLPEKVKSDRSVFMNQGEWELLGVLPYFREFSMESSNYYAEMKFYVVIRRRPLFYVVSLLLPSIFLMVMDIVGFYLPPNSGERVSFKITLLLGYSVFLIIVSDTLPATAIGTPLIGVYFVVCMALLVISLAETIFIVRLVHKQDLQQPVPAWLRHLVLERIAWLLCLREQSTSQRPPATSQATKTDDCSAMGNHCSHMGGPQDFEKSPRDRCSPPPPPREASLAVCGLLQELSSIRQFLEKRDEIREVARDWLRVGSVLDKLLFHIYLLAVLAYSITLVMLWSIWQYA

[7] = target: T5, 5-hydroxytryptamine receptor 1E (Homo sapiens, UniProt P28566); assay: Displacement of [3H]5-HT from human 5-HT1E receptor expressed in HEK cells after 90 mins by microbeta scintillation counting analysis; format: cell-based
[8] = target: T6, 5-hydroxytryptamine receptor 7 (Homo sapiens, UniProt P34969); assay: Displacement of [3H]-LSD from human 5-HT7A receptor expressed in HEK cells after 90 mins by microbeta scintillation counting analysis; format: cell-based
[9] = target: T2, 5-hydroxytryptamine receptor 1B; assay: Antagonist activity at 5-HT1B receptor (unknown origin) by Tango assay; format: functional
[10] = target: T7, 5-hydroxytryptamine receptor 2A (Homo sapiens, UniProt P28223); assay: Displacement of [3H]Ketanserin from 5-HT2A (unknown origin) receptor after 90 mins by microbeta scintillation counting analysis
[11] = target: T8, 5-hydroxytryptamine receptor 6 (Homo sapiens, UniProt P50406); assay: Displacement of [3H]-LSD from human 5-HT6 receptor expressed in HEK cells after 90 mins by microbeta scintillation counting analysis; format: cell-based
[12] = target: T9, 5-hydroxytryptamine receptor 2B (Homo sapiens, UniProt P41595); assay: Displacement of [3H]-LSD from human 5-HT2B receptor expressed in HEK cells after 90 mins by microbeta scintillation counting analysis; format: cell-based
[13] = target: T10, 5-hydroxytryptamine receptor 1D (Homo sapiens, UniProt P28221); assay: Displacement of [3H]5-CT from human 5-HT1D receptor expressed in HEKT cells after 90 mins by microbeta scintillation counting analysis; format: cell-based
[14] = target: T9, 5-hydroxytryptamine receptor 2B; assay: Antagonist activity at 5-HT2B receptor (unknown origin) by calcium release assay; format: functional
[15] = target: T11, 5-hydroxytryptamine receptor 5A (Homo sapiens, UniProt P47898); assay: Displacement of [3H]-LSD from human 5-HT5A receptor expressed in Flp-In CHO cells after 90 mins by microbeta scintillation counting analysis; format: cell-based
[16] = target: T2, 5-hydroxytryptamine receptor 1B; assay: Displacement of [3H]5-CT from human 5-HT1B receptor expressed in HEK cells after 90 mins by microbeta scintillation counting analysis; format: cell-based
[17] = target: T10, 5-hydroxytryptamine receptor 1D; assay: Antagonist activity at 5-HT1D receptor (unknown origin) by Tango assay; format: functional
Mus musculus [18] = assay: Anticonvulsant activity in ip dosed CF1 mouse assessed as protection against 44 mA current-induced seizure after 15 mins by 6 Hz psychomotor test; format: functional; details: 0.25 h
In short: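 Mice received intraperitoneal doses of 10, 30 or 100 mg/kg. At 1/4, 1/2, 1, 2 and 4 h after dosing, four mice per time point were given 44 mA for 3 s through corneal electrodes to elicit a partial psychomotor seizure. The result is the number of mice protected over the number tested.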

[19] = target: T6, 5-hydroxytryptamine receptor 7; assay: Binding affinity to 5-HT7A receptor (unknown origin) by radioligand binding assay
[20] = target: T7, 5-hydroxytryptamine receptor 2A; assay: Binding affinity to 5-HT2A receptor (unknown origin) by radioligand binding assay
[21] = target: T10, 5-hydroxytryptamine receptor 1D; assay: Binding affinity to 5-HT1D receptor (unknown origin) by radioligand binding assay
[22] = target: T11, 5-hydroxytryptamine receptor 5A; assay: Binding affinity to 5-HT5A receptor (unknown origin) by radioligand binding assay
[23] = target: T8, 5-hydroxytryptamine receptor 6; assay: Binding affinity to 5-HT6 receptor (unknown origin) by radioligand binding assay
[24] = target: T5, 5-hydroxytryptamine receptor 1E; assay: Binding affinity to 5-HT1E receptor (unknown origin) by radioligand binding assay
[25] = target: T3, 5-hydroxytryptamine receptor 2C; assay: Binding affinity to 5-HT2C receptor (unknown origin) by radioligand binding assay
[26] = target: T2, 5-hydroxytryptamine receptor 1B; assay: Displacement of [3H]-LSD from human 5-HT1B receptor expressed in baculovirus infected Sf9 cells
[27] = target: T9, 5-hydroxytryptamine receptor 2B; assay: Agonist activity at 5-HT2B receptor (unknown origin) by calcium release assay; format: functional
[28] = target: T4, 5-hydroxytryptamine receptor 3A; assay: Binding affinity to 5-HT3 receptor (unknown origin) by radioligand binding assay
[29] = target: T9, 5-hydroxytryptamine receptor 2B; assay: Ratio of IC50 for antagonist activity at 5-HT2B receptor (unknown origin) by calcium release assay to Ki for displacement of [3H]-LSD from human 5-HT2B receptor expressed in baculovirus infected Sf9 cells; format: functional
Mus musculus [30] = assay: Anticonvulsant activity in ip dosed CF1 mouse assessed as protection against 44 mA current-induced seizure after 1 hr by 6 Hz psychomotor test; format: functional
In short: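 Mice received compound intraperitoneally at 10, 30 and 100 mg/kg. At 0.25, 0.5, 1, 2 and 4 h after dosing, four mice per time point were challenged with 32 or 44 mA for 3 s through corneal electrodes to elicit a partial psychomotor seizure. Data are the number of mice protected over the number tested at each time.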

T10 sequence (P28221 whole entry): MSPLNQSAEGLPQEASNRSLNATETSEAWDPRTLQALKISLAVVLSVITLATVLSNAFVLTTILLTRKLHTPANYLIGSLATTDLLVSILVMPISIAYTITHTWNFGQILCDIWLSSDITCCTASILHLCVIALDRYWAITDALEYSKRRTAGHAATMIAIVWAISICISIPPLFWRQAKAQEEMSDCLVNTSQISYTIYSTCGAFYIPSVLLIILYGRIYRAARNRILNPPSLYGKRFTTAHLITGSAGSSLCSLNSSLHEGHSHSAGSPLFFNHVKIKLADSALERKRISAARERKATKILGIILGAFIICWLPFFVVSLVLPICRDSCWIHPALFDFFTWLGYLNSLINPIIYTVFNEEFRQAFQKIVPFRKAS
T7 sequence (P28223 whole entry): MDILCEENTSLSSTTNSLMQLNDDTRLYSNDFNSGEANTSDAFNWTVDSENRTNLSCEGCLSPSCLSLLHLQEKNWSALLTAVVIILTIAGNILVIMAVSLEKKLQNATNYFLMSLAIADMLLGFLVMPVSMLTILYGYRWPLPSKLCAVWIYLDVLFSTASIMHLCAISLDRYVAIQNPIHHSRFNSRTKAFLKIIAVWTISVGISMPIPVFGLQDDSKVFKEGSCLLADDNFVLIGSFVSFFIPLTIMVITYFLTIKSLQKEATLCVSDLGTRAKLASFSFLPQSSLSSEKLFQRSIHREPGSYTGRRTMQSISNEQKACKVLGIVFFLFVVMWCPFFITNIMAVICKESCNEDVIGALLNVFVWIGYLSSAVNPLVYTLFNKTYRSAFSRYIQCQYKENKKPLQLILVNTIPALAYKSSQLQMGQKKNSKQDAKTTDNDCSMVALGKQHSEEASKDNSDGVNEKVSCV
T9 sequence (P41595 whole entry): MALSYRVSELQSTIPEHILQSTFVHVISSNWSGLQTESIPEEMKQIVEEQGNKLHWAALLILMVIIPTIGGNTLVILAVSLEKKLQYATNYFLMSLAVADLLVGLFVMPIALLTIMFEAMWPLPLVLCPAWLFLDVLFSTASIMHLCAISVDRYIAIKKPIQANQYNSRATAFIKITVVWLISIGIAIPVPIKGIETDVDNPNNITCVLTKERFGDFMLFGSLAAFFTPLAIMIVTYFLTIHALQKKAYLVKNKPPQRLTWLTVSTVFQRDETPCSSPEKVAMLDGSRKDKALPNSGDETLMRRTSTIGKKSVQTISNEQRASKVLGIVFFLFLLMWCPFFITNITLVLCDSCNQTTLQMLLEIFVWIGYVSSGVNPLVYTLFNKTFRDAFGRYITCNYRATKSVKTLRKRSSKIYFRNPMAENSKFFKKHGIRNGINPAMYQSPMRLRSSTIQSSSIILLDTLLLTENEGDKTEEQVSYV
T8 sequence (P50406 whole entry): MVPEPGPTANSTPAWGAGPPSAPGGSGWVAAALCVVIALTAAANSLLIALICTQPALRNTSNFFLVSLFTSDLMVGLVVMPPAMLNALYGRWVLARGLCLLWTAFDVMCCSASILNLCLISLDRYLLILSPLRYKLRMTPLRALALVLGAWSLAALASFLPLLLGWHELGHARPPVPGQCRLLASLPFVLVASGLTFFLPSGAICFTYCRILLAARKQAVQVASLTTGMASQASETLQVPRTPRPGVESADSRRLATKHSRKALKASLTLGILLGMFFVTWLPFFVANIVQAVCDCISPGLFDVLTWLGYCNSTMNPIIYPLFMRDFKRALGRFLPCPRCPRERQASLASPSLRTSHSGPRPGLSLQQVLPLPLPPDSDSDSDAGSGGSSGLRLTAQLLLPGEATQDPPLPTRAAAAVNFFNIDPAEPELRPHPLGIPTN
T2 sequence (P28222 whole entry): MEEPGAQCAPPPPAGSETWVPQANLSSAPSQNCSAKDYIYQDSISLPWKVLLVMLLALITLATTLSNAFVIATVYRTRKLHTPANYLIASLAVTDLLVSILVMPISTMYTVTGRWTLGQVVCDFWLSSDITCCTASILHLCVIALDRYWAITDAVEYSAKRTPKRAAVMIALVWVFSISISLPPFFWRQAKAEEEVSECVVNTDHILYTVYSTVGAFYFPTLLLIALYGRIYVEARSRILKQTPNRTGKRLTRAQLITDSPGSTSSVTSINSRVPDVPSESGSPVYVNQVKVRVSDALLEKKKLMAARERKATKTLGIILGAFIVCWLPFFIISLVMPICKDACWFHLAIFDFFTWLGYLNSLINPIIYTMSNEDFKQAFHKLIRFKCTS
T11 sequence (P47898 whole entry): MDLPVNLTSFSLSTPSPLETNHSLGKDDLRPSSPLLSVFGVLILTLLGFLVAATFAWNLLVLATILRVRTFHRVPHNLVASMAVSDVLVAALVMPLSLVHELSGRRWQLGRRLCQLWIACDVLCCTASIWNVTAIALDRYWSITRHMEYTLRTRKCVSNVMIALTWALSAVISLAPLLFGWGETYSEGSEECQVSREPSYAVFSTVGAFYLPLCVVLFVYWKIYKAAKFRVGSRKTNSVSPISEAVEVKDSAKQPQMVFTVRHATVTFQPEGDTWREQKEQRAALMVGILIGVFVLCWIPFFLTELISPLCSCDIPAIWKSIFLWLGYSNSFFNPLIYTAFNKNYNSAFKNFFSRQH
T6 sequence (P34969 whole entry): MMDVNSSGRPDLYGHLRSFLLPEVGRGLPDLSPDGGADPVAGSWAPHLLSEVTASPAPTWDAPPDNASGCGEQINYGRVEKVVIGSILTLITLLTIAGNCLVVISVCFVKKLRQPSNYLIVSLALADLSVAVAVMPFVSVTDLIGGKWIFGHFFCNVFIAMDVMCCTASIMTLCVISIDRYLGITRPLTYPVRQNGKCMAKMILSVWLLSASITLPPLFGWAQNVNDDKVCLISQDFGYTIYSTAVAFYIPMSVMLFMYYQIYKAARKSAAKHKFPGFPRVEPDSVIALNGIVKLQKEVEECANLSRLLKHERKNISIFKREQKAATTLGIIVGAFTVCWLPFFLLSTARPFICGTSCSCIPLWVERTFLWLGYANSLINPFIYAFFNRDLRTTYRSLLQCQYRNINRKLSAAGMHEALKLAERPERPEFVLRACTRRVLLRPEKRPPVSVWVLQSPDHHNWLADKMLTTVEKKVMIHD
T5 sequence (P28566 whole entry): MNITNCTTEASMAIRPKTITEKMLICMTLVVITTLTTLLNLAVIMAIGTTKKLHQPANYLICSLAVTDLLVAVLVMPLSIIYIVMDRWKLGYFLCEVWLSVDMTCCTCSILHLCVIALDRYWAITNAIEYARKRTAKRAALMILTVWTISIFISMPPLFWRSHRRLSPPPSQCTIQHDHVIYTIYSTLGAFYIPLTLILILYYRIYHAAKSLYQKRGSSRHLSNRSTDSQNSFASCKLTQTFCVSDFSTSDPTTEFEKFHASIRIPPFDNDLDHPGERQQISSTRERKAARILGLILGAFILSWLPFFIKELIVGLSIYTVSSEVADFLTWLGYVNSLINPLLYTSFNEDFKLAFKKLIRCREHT
Sequence of 5-hydroxytryptamine receptor 4 (Q13639 whole entry): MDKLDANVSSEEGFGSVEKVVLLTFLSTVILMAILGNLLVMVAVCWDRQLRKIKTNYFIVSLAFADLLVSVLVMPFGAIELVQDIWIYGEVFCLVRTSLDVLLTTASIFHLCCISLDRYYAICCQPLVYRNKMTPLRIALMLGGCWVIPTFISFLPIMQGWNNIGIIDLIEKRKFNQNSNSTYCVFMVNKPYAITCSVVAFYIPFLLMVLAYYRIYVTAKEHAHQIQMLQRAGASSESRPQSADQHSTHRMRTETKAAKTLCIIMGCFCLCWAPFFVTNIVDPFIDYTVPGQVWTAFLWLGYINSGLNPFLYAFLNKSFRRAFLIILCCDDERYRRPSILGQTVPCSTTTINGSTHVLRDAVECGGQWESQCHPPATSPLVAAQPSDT

Row | SMILES | IC50 [1] [µM] | inhibition [2] [%] | EC50 [3] [µM] | Ki [4] [µM] | IC50 [5] [µM] | Ki [6] [µM] | Ki [7] [µM] | Ki [8] [µM] | IC50 [9] [µM] | Ki [10] [µM] | Ki [11] [µM] | Ki [12] [µM] | Ki [13] [µM] | IC50 [14] [µM] | Ki [15] [µM] | Ki [16] [µM] | IC50 [17] [µM] | also measured
1 | CCCCCCOc1ccc(C2=N[C@@H](CO)[C@H](C)S2)cc1 (relative stereo) | > 10 | 100 | 0.18 | 1.7 | > 10 | > 10 | > 10 | > 10 | 1.9 | 3.9 | > 10 | 4.3 | > 10 | > 10 | > 10 | > 10 | > 10 | –
2 | CCCCOc1ccc(C2=N[C@@H](CO)[C@H](C)S2)cc1 (relative stereo) | > 10 | 100 | 0.029 | 3.2 | > 10 | > 10 | > 10 | > 10 | 2.1 | 2.2 | > 10 | 7.5 | 9.7 | > 10 | > 10 | > 10 | > 10 | –
3 | CCC1(C)CC(=O)NC1=O (stereo not drawn) [ETHOSUXIMIDE] | – | – | – | – | – | – | – | – | – | – | – | – | – | – | – | – | – | ED50 (Mus musculus [18]): > 600 mg/kg
4 | C[C@@H]1SC(c2ccccc2O)=N[C@@H]1CO [PULICATIN A] | – | – | – | – | – | – | – | – | – | – | – | – | – | 30 | – | – | – | Ki [19]: > 10 µM; Ki [20]: > 10 µM; Ki [21]: > 10 µM; Ki [22]: > 10 µM; Ki [23]: > 10 µM; Ki [24]: > 10 µM; Ki [25]: > 10 µM; Ki [26]: > 10 µM; Activity [27]: inactive; Ki [28]: > 10 µM; Ratio [29]: 50 to 140
5 | CCCC(CCC)C(=O)O [VALPROIC ACID] | – | – | – | – | – | – | – | – | – | – | – | – | – | – | – | – | – | ED50 (Mus musculus [30]): 310 mg/kg

— ChEMBL document CHEMBL4190286, “Modulating the Serotonin Receptor Spectrum of Pulicatin Natural Products” (J Nat Prod, 2017)
